Results of several laboratories.
Target: Serine/threonine-protein kinase MARK1 (MARK1, Homo sapiens, UniProt Q9P0L2)
Observed: enzyme activity
Action: inhibitor

SMILES	test	setting	remaining activity [%]
NS(=O)(=O)c1ccc(CNc2ccnc(Nc3cccc(NC(=O)N4CCCC4)c3)n2)cc1	radiometric	1 µM	104
CCCOc1ccc(OC)c(F)c1C(=O)c1ccc(C(=O)N[C@@H]2CNC[C@H]2NC(=O)c2ccc3[nH]ncc3c2)cc1		10 µM	21
NS(=O)(=O)c1ccc(CNc2nc(Nc3cccc(CN4CCOCC4)c3)ncc2C2CC2)cc1	radiometric	1 µM	100
COc1cc(Nc2cnc(C#N)c(O[C@H](C)CN(C)C)n2)ncc1-c1cnn(C)c1	radiometric	10 µM	80
Cn1c(=O)n(-c2ccc(C(C)(C)C#N)cc2)c2c3cc(-c4cnc5ccccc5c4)ccc3ncc21		10 µM	97
CC(C)(C)c1nc(-c2cccc(NS(=O)(=O)c3c(F)cccc3F)c2F)c(-c2ccnc(N)n2)s1	radiometric	1 µM	90
Cc1ccc(C(=O)Nc2ccc(CN3CCN(C)CC3)c(C(F)(F)F)c2)cc1C#Cc1cnc2cccnn12		23.5 nM	100
CC(C)(O)[C@H]1CC[C@H](Nc2ccc3ncc(-c4cccc(C(F)(F)F)c4)n3n2)CC1		1 µM	102
Oc1cccc(-c2nc(N3CCOCC3)c3oc4ncccc4c3n2)c1		10 µM	91
COc1cc(Cl)c(C(=O)N[C@@H](CN[C@H]2CC[C@@H](N)CC2)Cc2ccc(C#N)cc2)cc1-c1ccc(CN[C@H](C)c2ccc(C)cc2)o1		1 µM	148
Cc1nn(CC(F)(F)F)cc1Nc1nccc(NCCc2cnc[nH]2)n1	radiometric	1 µM	109
CCN(CC)c1ccc(C2=NNC(=O)CC2C)cc1[N+](=O)[O-] (stereo not shown)		10 µM	102
O=C(NCCCNc1nc(Nc2cccc(NC(=O)N3CCCC3)c2)ncc1Br)C1CCC1	radiometric	1 µM	-6
CC(C)(C)c1nc2c(s1)c1nc(N)ncc1c1ccc(NS(=O)(=O)c3c(F)cccc3F)c(F)c12	radiometric	1 µM	90
O=C(Nc1cnn(-c2csc(C(=O)NC3COC3)c2)c1)Nc1c(F)cccc1Cl		5 µM	108
NS(=O)(=O)c1ccc(CNc2nc(Nc3cccc(CN4CCOCC4)c3)ncc2Br)cc1	radiometric	1 µM	66
O=C(Nc1cnn(-c2csc(C(=O)NC3COC3)c2)c1)Nc1ccccc1Cl		5 µM	96.3
c1cc(CN2CCOCC2)cc(Nc2ncc(C3CC3)c(NCCc3c[nH]cn3)n2)c1	radiometric	1 µM	1
Cc1cnc(NC2CCOCC2)nc1-n1cnc(C(=O)NC(CN)c2cc(F)cc(Cl)c2)c1 (stereo not shown)	radiometric	1 µM	43
